In ChEMBL document CHEMBL4219167, “Disulfiram-based disulfides as narrow-spectrum antibacterial agents” (Bioorg Med Chem Lett, 2018):
pIC50: −log10 of the molar value. ≈ marks a conversion by molar mass, not a printed value.

Assays:
Citrobacter freundii = test: Antibacterial activity against Citrobacter freundii 4_7_47CFAA after 20 hrs by broth microdilution assay; assay type: functional
Summary of the method: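 Brucella broth, 37°C, 5% CO2. Inoculum is 0.5 McFarland diluted 1:100, with serial drug dilutions from DMSO stocks (1 mM or 1 mg/mL) and control antibiotics in water.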

[1] = system: Staphylococcus epidermidis; test: Antibacterial activity against vancomycin-intermediate resistant Staphylococcus epidermidis NRS6 after 20 hrs by broth microdilution assay; assay type: functional; conditions: NRS6, 20 h
[2] = system: Staphylococcus epidermidis; test: Synergistic antibacterial activity against vancomycin-intermediate resistant Staphylococcus epidermidis NRS53 assessed as vancomycin MIC after 20 hrs by checkerboard microdilution assay; assay type: functional; conditions: NRS53, 20 h
Yersinia enterocolitica = test: Antibacterial activity against Yersinia enterocolitica WA-314 after 20 hrs by broth microdilution assay; assay type: functional; conditions: WA-314, 20 h
Summary of the method: (§1)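 Yersinia cultured in tryptic soy broth at 28°C. A 0.5 McFarland suspension diluted 1:100 receives serial dilutions of agents from 1 mM or 1 mg/mL DMSO stocks; control antibiotics are in water.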

Burkholderia multivorans = test: Antibacterial activity against Burkholderia multivorans CF2 after 20 hrs by broth microdilution assay; assay type: functional; conditions: CF2, 20 h
Summary of the method: (§2)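 Medium is tryptic soy broth, 37°C. Overnight culture is adjusted to 0.5 McFarland, diluted 1:100 and exposed to serial dilutions (test agents from 1 mM or 1 mg/mL DMSO stocks; control antibiotics in water). Incubation lasts 20 h. MIC is the lowest concentration with no visible growth.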

Streptococcus pyogenes = test: Antibacterial activity against Streptococcus pyogenes H293 after 20 hrs by broth microdilution assay; assay type: functional; conditions: H293, 20 h
Francisella tularensis = test: Antibacterial activity against Francisella tularensis Utah 112 after 20 hrs by broth microdilution assay; assay type: functional; conditions: Utah 112, 20 h
Klebsiella pneumoniae = test: Antibacterial activity against Klebsiella pneumoniae 700603 after 20 hrs by broth microdilution assay; assay type: functional; conditions: Klebsiella pneumoniae, 700603, 20 h; summary of the method: as §2
Staphylococcus aureus [3] = test: Synergistic antibacterial activity against vancomycin-intermediate resistant Staphylococcus aureus AR-217 assessed as vancomycin MIC after 20 hrs by checkerboard microdilution assay; assay type: functional; conditions: AR-217, 20 h
Escherichia coli = test: Antibacterial activity against Escherichia coli DC10B after 20 hrs by broth microdilution assay; assay type: functional; summary of the method: as §2
Streptococcus agalactiae = test: Antibacterial activity against Streptococcus agalactiae SGBS005 after 20 hrs by broth microdilution assay; assay type: functional; conditions: SGBS005, 20 h
Staphylococcus aureus [4] = test: Synergistic antibacterial activity against vancomycin-resistant Staphylococcus aureus HIP14300 after 20 hrs in presence of vancomycin by checkerboard microdilution assay; assay type: functional; conditions: HIP14300, 20 h
Rhodococcus erythropolis = test: Antibacterial activity against Rhodococcus erythropolis SK121 after 20 hrs by broth microdilution assay; assay type: functional; conditions: SK121, 20 h
Summary of the method: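 R. erythropolis grown in brain heart infusion broth at 30°C. A 0.5 McFarland suspension diluted 1:100 is treated with serial dilutions from 1 mM or 1 mg/mL DMSO stocks; control antibiotics are in water.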

Staphylococcus aureus [5] = test: Antibacterial activity against methicillin-resistant Staphylococcus aureus; assay type: functional
Staphylococcus aureus [6] = test: Antibacterial activity against vancomycin-resistant Staphylococcus aureus HIP14300 after 20 hrs by broth microdilution assay; assay type: functional; conditions: HIP14300, 20 h
Corynebacterium striatum = test: Antibacterial activity against Corynebacterium striatum FS-1 after 20 hrs by broth microdilution assay; assay type: functional; conditions: FS-1, 20 h
Bacillus cereus = test: Antibacterial activity against Bacillus cereus Gibson 971 after 20 hrs by broth microdilution assay; assay type: functional; conditions: Gibson 971, 20 h
Staphylococcus aureus [7] = test: Antibacterial activity against methicillin-resistant Staphylococcus aureus COL after 20 hrs by broth microdilution assay; assay type: functional
Burkholderia cepacia = test: Antibacterial activity against Burkholderia cepacia UCB 717 after 20 hrs by broth microdilution assay; assay type: functional; conditions: UCB 717, 20 h; summary of the method: as §2
Pseudomonas aeruginosa = test: Antibacterial activity against Pseudomonas aeruginosa ATCC 15442 after 20 hrs by broth microdilution assay; assay type: functional; conditions: ATCC 15442, 20 h; summary of the method: as §2
[8] = system: Staphylococcus epidermidis; test: Antibacterial activity against vancomycin-intermediate resistant Staphylococcus epidermidis NRS53 after 20 hrs by broth microdilution assay; assay type: functional; conditions: NRS53, 20 h
Yersinia pestis [9] = test: Antibacterial activity against Yersinia pestis Kim D2 after 20 hrs by broth microdilution assay; assay type: functional; conditions: Kim D2, 20 h
Streptococcus pneumoniae = test: Antibacterial activity against Streptococcus pneumoniae TCH8431 after 20 hrs by broth microdilution assay; assay type: functional; conditions: TCH8431, 20 h
Micrococcus luteus = test: Antibacterial activity against Micrococcus luteus SK58 after 20 hrs by broth microdilution assay; assay type: functional; conditions: SK58, 20 h
Proteus mirabilis = test: Antibacterial activity against Proteus mirabilis HM-752 after 20 hrs by broth microdilution assay; assay type: functional; conditions: HM-752, 20 h; summary of the method: as §2
Enterococcus faecium = test: Antibacterial activity against vancomycin-resistant Enterococcus faecium ATCC 700221 after 20 hrs by broth microdilution assay; assay type: functional; conditions: ATCC 700221, 20 h
Summary of the method: (§3)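 Brain heart infusion broth at 37°C; E. faecium under 5% CO2. Cells at 0.5 McFarland are diluted 1:100 and exposed to serial dilutions (DMSO stocks 1 mM or 1 mg/mL; controls in water).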

Staphylococcus aureus [10] = test: Antibacterial activity against vancomycin-intermediate resistant Staphylococcus aureus AR-217 after 20 hrs by broth microdilution assay; assay type: functional; conditions: AR-217, 20 h
[11] = system: Staphylococcus epidermidis; test: Synergistic antibacterial activity against vancomycin-intermediate resistant Staphylococcus epidermidis NRS53 after 20 hrs in presence of vancomycin by checkerboard microdilution assay; assay type: functional; conditions: NRS53, 20 h
Shigella dysenteriae = test: Antibacterial activity against Shigella dysenteriae Newcastle 1934 after 20 hrs by broth microdilution assay; assay type: functional; conditions: Newcastle 1934, 20 h; summary of the method: as §2
[12] = system: Yersinia pseudotuberculosis; test: Antibacterial activity against Yersinia pseudotuberculosis P61 after 20 hrs by broth microdilution assay; assay type: functional; conditions: P61, 20 h; summary of the method: as §1
Yersinia pestis [13] = test: Antibacterial activity against Yersinia pestis Kuma D7 after 20 hrs by broth microdilution assay; assay type: functional; conditions: Kuma D7, 20 h
Vibrio cholerae = test: Antibacterial activity against Vibrio cholerae TS D4 after 20 hrs by Todd Hewitt broth broth microdilution method; assay type: functional; conditions: TS D4, 20 h
Brucella neotomae = test: Antibacterial activity against Brucella neotomae 5K33 after 20 hrs by broth microdilution assay; assay type: functional; conditions: 5K33, 20 h
HepG2 = test: Cytotoxicity against human HepG2 cells assessed as reduction in cell viability after 72 hrs by MTT assay; assay type: cell-based; conditions: HepG2, 72 h
Listeria monocytogenes = test: Antibacterial activity against Listeria monocytogenes Gibson after 20 hrs by broth microdilution assay; assay type: functional; summary of the method: as §3
Acinetobacter baumannii = test: Antibacterial activity against Acinetobacter baumannii AB5075 after 20 hrs by broth microdilution assay; assay type: functional; conditions: AB5075, 20 h
Staphylococcus aureus [14] = test: Synergistic antibacterial activity against vancomycin-resistant Staphylococcus aureus HIP14300 assessed as vancomycin MIC after 20 hrs by checkerboard microdilution assay; assay type: functional; conditions: HIP14300, 20 h

CCN(CC)C(=S)SSC(=S)N(CC)CC
MIC (Citrobacter freundii): > 32 µM | MIC [1]: 32 µM (≈ 9.49 µg/mL) | MIC [2]: 4 µg/mL | MIC (Yersinia enterocolitica): > 32 µM | MIC (Burkholderia multivorans): 32 µM (≈ 9.49 µg/mL) | MIC (Streptococcus pyogenes): 16 µM (≈ 4.74 µg/mL) | MIC (Francisella tularensis): 32 µM (≈ 9.49 µg/mL) | MIC (Klebsiella pneumoniae): > 32 µM | MIC (Staphylococcus aureus [3]): 2 µg/mL | MIC (Escherichia coli): > 32 µM | MIC (Streptococcus agalactiae): > 32 µM | MIC (Staphylococcus aureus [4]): 2 µg/mL | MIC (Rhodococcus erythropolis): 16 µM (≈ 4.74 µg/mL) | MIC (Staphylococcus aureus [5]): 4 to 32 µg/mL (≈ 13.5 to 108 µM) | MIC (Staphylococcus aureus [6]): 32 µM (≈ 9.49 µg/mL) | MIC (Corynebacterium striatum): > 32 µM | MIC (Bacillus cereus): 4 µM (≈ 1.19 µg/mL) | MIC (Staphylococcus aureus [7]): 32 µM (≈ 9.49 µg/mL) | MIC (Burkholderia cepacia): > 32 µM | MIC (Pseudomonas aeruginosa): > 32 µM | MIC [8]: 4 µg/mL (≈ 13.5 µM) | MIC (Yersinia pestis [9]): 32 µM (≈ 9.49 µg/mL) | MIC (Streptococcus pneumoniae): > 32 µM | MIC (Micrococcus luteus): 32 µM (≈ 9.49 µg/mL) | MIC (Proteus mirabilis): > 32 µM | MIC (Enterococcus faecium): > 32 µM | MIC (Staphylococcus aureus [10]): 8 µM (≈ 2.37 µg/mL) | MIC [11]: 2 µg/mL | MIC (Shigella dysenteriae): > 32 µM | MIC [12]: > 32 µM | MIC (Yersinia pestis [13]): 32 µM (≈ 9.49 µg/mL) | MIC (Vibrio cholerae): > 32 µM | MIC (Brucella neotomae): > 32 µM | pIC50 (HepG2): 4.42 | MIC (Listeria monocytogenes): > 32 µM | MIC (Acinetobacter baumannii): > 32 µM | MIC (Staphylococcus aureus [14]): 8 µg/mL
